Data taken from ChEMBL document CHEMBL1143812, “A novel bis-tetrahydrofuranylurethane-containing nonpeptidic protease inhibitor (PI), GRL-98065, is potent against multiple-PI-resistant human immunodeficiency virus in vitro” (Antimicrob Agents Chemother, 2007).
pEC50: −log10 of the molar value.

What was measured:
[1] = system: Human immunodeficiency virus 1; test: Antiviral activity against HIV1 GRL98065p20 in MT4 cells assessed as inhibition of p24 Gag protein expression by MTT assay; type: functional, organism-based; details: Human immunodeficiency virus 1, MT4
In short: (§1)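 MT-4 cells (10^5/ml) infected with 100 TCID50s of wild-type or PI-resistant NL4-3 virus and incubated at 37°C with or without graded drug concentrations. On day 7, supernatant p24 Gag was measured by chemiluminescent enzyme immunoassay. […] Assays were run in duplicate or triplicate.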

[2] = system: Human immunodeficiency virus 1; test: Antiviral activity against idinavir-resistant HIV1 in MT4 cells assessed as inhibition of p24 Gag protein expression by MTT assay; type: functional, organism-based; details: Human immunodeficiency virus 1, MT4; in short: as §1
[3] = system: Human immunodeficiency virus 1; test: Antiviral activity against HIV1 MDR/B X4 in phytohemagglutininin-activated PBMCs assessed as inhibition of p24 Gag protein expression by MTT assay; type: functional, organism-based
In short: (§2)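 PHA-activated PBMCs (10^6/ml) infected with 50 TCID50s of each isolate and cultured with or without drug in 10-fold serial dilutions. The read-out was supernatant p24 Gag by chemiluminescent enzyme immunoassay. […] Assays were run in duplicate or triplicate, with one donor per experiment and three donors in total.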

[4] = system: Human immunodeficiency virus 1; test: Antiviral activity against HIV1 BaL R5 subtype B in phytohemagglutininin-activated PBMCs assessed as inhibition of p24 Gag protein expression by MTT assay; type: functional, organism-based
In short: (§3)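 PHA-activated PBMCs (10^6/ml) infected with 50 TCID50s of each isolate and cultured with or without drug in 10-fold serial dilutions. The read-out was supernatant p24 Gag by chemiluminescent enzyme immunoassay. Assays were run in duplicate or triplicate, with one donor per experiment and three donors in total.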

[5] = system: Human immunodeficiency virus 1; test: Antiviral activity against HIV1 MDR/TM X4 in phytohemagglutininin-activated PBMCs assessed as inhibition of p24 Gag protein expression by MTT assay; type: functional, organism-based; in short: as §2
[6] = system: Human immunodeficiency virus 1; test: Antiviral activity against ritonavir-resistant HIV1 in MT4 cells assessed as inhibition of p24 Gag protein expression by MTT assay; type: functional, organism-based; details: Human immunodeficiency virus 1, MT4; in short: as §1
[7] = system: Human immunodeficiency virus 2; test: Antiviral activity against HIV2 ROD in MT2 cells assessed as inhibition of p24 Gag protein expression by MTT assay; type: functional, organism-based; details: Human immunodeficiency virus 2, ROD
In short: (§4)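 MT-2 cells (2 × 10^4/ml) were infected with 100 TCID50s of the HIV-1LAI, HIV-2EHO or HIV-2ROD strain. They were cultured with serial drug concentrations at 37°C for 7 days. MTT was then added for 4 h at 37°C, formazan was dissolved in acidified isopropanol with 4% Triton X-100, and optical density was read. EC50 is the mean of three independent experiments, each run in duplicate.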

[8] = system: Human immunodeficiency virus 1; test: Antiviral activity against HIV1 LAI in MT2 cells assessed as inhibition of p24 Gag protein expression by MTT assay; type: functional, organism-based; details: Human immunodeficiency virus 1, LAI; in short: as §4
[9] = system: Human immunodeficiency virus 1; test: Antiviral activity against HIV1 GRL98065p40 in MT4 cells assessed as inhibition of p24 Gag protein expression by MTT assay; type: functional, organism-based; details: Human immunodeficiency virus 1, MT4; in short: as §1
[10] = system: Human immunodeficiency virus 1; test: Antiviral activity against nelfinavir-resistant HIV1 in MT4 cells assessed as inhibition of p24 Gag protein expression by MTT assay; type: functional, organism-based; details: Human immunodeficiency virus 1, MT4; in short: as §1
[11] = system: Human immunodeficiency virus 1; test: Antiviral activity against saquinavir-resistant HIV1 in MT4 cells assessed as inhibition of p24 Gag protein expression by MTT assay; type: functional, organism-based; details: Human immunodeficiency virus 1, MT4; in short: as §1
[12] = system: Human immunodeficiency virus 1; test: Antiviral activity against HIV1 92TH019 R5 subtype E in phytohemagglutininin-activated PBMCs assessed as inhibition of p24 Gag protein expression by MTT assay; type: functional, organism-based; in short: as §2
[13] = system: Human immunodeficiency virus 1; test: Antiviral activity against HIV1 MDR/JSL R5 in phytohemagglutininin-activated PBMCs assessed as inhibition of p24 Gag protein expression by MTT assay; type: functional, organism-based; in short: as §2
[14] = system: Human immunodeficiency virus 1; test: Antiviral activity against HIV1 GRL98065p30 in MT4 cells assessed as inhibition of p24 Gag protein expression by MTT assay; type: functional, organism-based; details: Human immunodeficiency virus 1, MT4; in short: as §1
[15] = Cytotoxicity against human MT2 cells assessed as inhibition of p24 Gag protein expression by MTT assay; type: cell-based
[16] = system: Human immunodeficiency virus 1; test: Antiviral activity against HIV1 97ZA003 R5 subtype C in phytohemagglutininin-activated PBMCs assessed as inhibition of p24 Gag protein expression by MTT assay; type: functional, organism-based; in short: as §2
[17] = system: Human immunodeficiency virus 1; test: Antiviral activity against HIV1 MDR/MM R5 in phytohemagglutininin-activated PBMCs assessed as inhibition of p24 Gag protein expression by MTT assay; type: functional, organism-based; in short: as §2
[18] = system: Human immunodeficiency virus 1; test: Antiviral activity against wild type HIV1 ERS104prc X4 in phytohemagglutininin-activated PBMCs assessed as inhibition of p24 Gag protein expression by MTT assay; type: functional, organism-based; in short: as §3
[19] = system: Human immunodeficiency virus 2; test: Antiviral activity against HIV2 EHO in MT2 cells assessed as inhibition of p24 Gag protein expression by MTT assay; type: functional, organism-based; details: Human immunodeficiency virus 2, EHO; in short: as §4
[20] = system: Human immunodeficiency virus 1; test: Antiviral activity against lopinavir-resistant HIV1 in MT4 cells assessed as inhibition of p24 Gag protein expression by MTT assay; type: functional, organism-based; details: Human immunodeficiency virus 1, MT4; in short: as §1
[21] = system: Human immunodeficiency virus 1; test: Antiviral activity against HIV1 MDR/C X4 in phytohemagglutininin-activated PBMCs assessed as inhibition of p24 Gag protein expression by MTT assay; type: functional, organism-based; in short: as §2
[22] = system: Human immunodeficiency virus 1; test: Antiviral activity against amprenavir-resistant HIV1 in MT4 cells assessed as inhibition of p24 Gag protein expression by MTT assay; type: functional, organism-based; details: Human immunodeficiency virus 1, MT4; in short: as §1
[23] = system: Human immunodeficiency virus 1; test: Antiviral activity against HIV1 92UG037 subtype A R5 in phytohemagglutininin-activated PBMCs assessed as inhibition of p24 Gag protein expression by MTT assay; type: functional, organism-based; in short: as §2
[24] = system: Human immunodeficiency virus 1; test: Antiviral activity against HIV1 NL4-3 in MT4 cells by MTT assay; type: functional, organism-based; details: Human immunodeficiency virus 1, NL4-3, MT4
[25] = system: Human immunodeficiency virus 1; test: Antiviral activity against atazanavir-resistant HIV1 in MT4 cells assessed as inhibition of p24 Gag protein expression by MTT assay; type: functional, organism-based; details: Human immunodeficiency virus 1, MT4; in short: as §1
[26] = system: Human immunodeficiency virus 1; test: Antiviral activity against HIV1 92UG029 X4 subtype A in phytohemagglutininin-activated PBMCs assessed as inhibition of p24 Gag protein expression by MTT assay; type: functional, organism-based; in short: as §2
[27] = system: Human immunodeficiency virus 1; test: Antiviral activity against HIV1 MDR/G X4 in phytohemagglutininin-activated PBMCs assessed as inhibition of p24 Gag protein expression by MTT assay; type: functional, organism-based; in short: as §3

Row | Structure (SMILES) | pEC50 [1] | pEC50 [2] | pEC50 [3] | pEC50 [4] | pEC50 [5] | pEC50 [6] | pEC50 [7] | pEC50 [8] | pEC50 [9] | pEC50 [10] | pEC50 [11] | pEC50 [12] | pEC50 [13] | pEC50 [14] | CC50 [15] | pEC50 [16] | pEC50 [18] | pEC50 [19] | pEC50 [23] | pEC50 [26] | further results
1 | CC(C)(C)NC(=O)[C@@H]1C[C@@H]2CCCC[C@@H]2CN1C[C@@H](O)[C@H](Cc1ccccc1)NC(=O)[C@H](CC(N)=O)NC(=O)c1ccc2ccccc2n1 | 7.92 | 7.23 | 6.57 | 8.08 | 6.74 | 8.00 | 8.37 | 8.10 | 7.49 | 7.62 | < 6.00 | 8.52 | 6.54 | 7.66 | 16400 nM | 8.17 | 8.10 | 8.52 | 8.49 | 8.32 | pEC50 [17]: 6.85; pEC50 [20]: 7.49; pEC50 [21]: 7.46; pEC50 [22]: 7.51; pEC50 [24]: 8.15; pEC50 [25]: 7.43; pEC50 [27]: 7.48
2 | CC(C)CN(C[C@@H](O)[C@H](Cc1ccccc1)NC(=O)O[C@H]1CCOC1)S(=O)(=O)c1ccc(N)cc1 | 7.24 | 6.77 | 6.44 | – | 6.52 | 6.55 | 6.24 | 7.44 | < 6.00 | 7.22 | 6.48 | 7.68 | 6.37 | 6.48 | > 100000 nM | 7.48 | 7.54 | 6.60 | 7.57 | 7.34 | pEC50 [17]: 6.32; pEC50 [20]: 6.51; pEC50 [22]: < 6.00; pEC50 [25]: 6.70
3 | CC(C)CN(C[C@@H](O)[C@H](Cc1ccccc1)NC(=O)O[C@H]1CO[C@H]2OCC[C@H]21)S(=O)(=O)c1ccc(N)cc1 | 7.68 | 7.82 | 7.40 | – | 8.37 | 7.74 | 8.17 | 8.41 | 6.68 | 8.48 | 8.24 | – | 7.57 | 7.44 | 83100 nM | – | 8.42 | 8.10 | – | – | pEC50 [17]: 7.80; pEC50 [21]: 8.05; pEC50 [22]: 6.48; pEC50 [25]: 8.47; pEC50 [27]: 8.15
4 | CC(C)CN(C[C@@H](O)[C@H](Cc1ccccc1)NC(=O)O[C@H]1CO[C@H]2OCC[C@H]21)S(=O)(=O)c1ccc2c(c1)OCO2 | 8.42 | 8.43 | 8.41 | 9.70 | 8.49 | 8.60 | 8.35 | 9.30 | 6.74 | 8.62 | 8.22 | 9.52 | 8.22 | 8.10 | 35700 nM | 9.30 | 9.30 | 8.49 | 9.40 | 9.30 | pEC50 [17]: 8.42; pEC50 [20]: 8.12; pEC50 [21]: 8.57; pEC50 [22]: 7.49; pEC50 [24]: 9.52; pEC50 [25]: 8.82; pEC50 [27]: 8.47
5 | CC(C)(C)NC(=O)[C@@H]1CN(Cc2cccnc2)CCN1C[C@@H](O)C[C@@H](Cc1ccccc1)C(=O)N[C@H]1c2ccccc2C[C@H]1O | 7.40 | < 6.00 | < 6.00 | 7.66 | < 6.00 | 6.60 | 7.27 | 7.32 | 6.55 | 6.57 | < 6.00 | 7.68 | < 6.00 | 7.23 | 69800 nM | 7.43 | 7.62 | 7.62 | 7.47 | 7.36 | pEC50 [17]: < 6.00; pEC50 [20]: < 6.00; pEC50 [21]: < 6.00; pEC50 [22]: 6.70; pEC50 [25]: 6.41; pEC50 [27]: 6.19
6 | Cc1c(O)cccc1C(=O)N[C@@H](CSc1ccccc1)[C@H](O)CN1C[C@H]2CCCC[C@H]2C[C@H]1C(=O)NC(C)(C)C | 7.10 | – | – | 7.74 | – | – | 6.62 | 7.49 | – | – | – | 7.54 | – | 6.57 | 8100 nM | 7.43 | – | 7.52 | 7.25 | 7.37 | pEC50 [24]: 7.48
7 | COC(=O)N[C@H](C(=O)N[C@@H](Cc1ccccc1)[C@@H](O)CN(Cc1ccc(-c2ccccn2)cc1)NC(=O)[C@@H](NC(=O)OC)C(C)(C)C)C(C)(C)C [ATAZANAVIR] | 8.22 | 7.22 | 6.60 | 8.89 | 7.42 | 7.74 | 7.89 | 8.32 | 7.96 | 7.68 | 6.49 | 8.57 | 6.27 | 8.10 | 27600 nM | 8.47 | 8.42 | 8.30 | 8.60 | 8.22 | pEC50 [17]: 7.35; pEC50 [20]: 7.40; pEC50 [21]: 7.68; pEC50 [22]: 8.52; pEC50 [24]: 8.38; pEC50 [25]: 6.48; pEC50 [27]: 7.49
8 | Cc1cccc(C)c1OCC(=O)N[C@@H](Cc1ccccc1)[C@@H](O)C[C@H](Cc1ccccc1)NC(=O)[C@H](C(C)C)N1CCCNC1=O [LOPINAVIR] | 7.47 | – | – | 8.28 | – | – | 8.31 | 8.15 | – | – | – | 8.48 | – | 7.22 | > 100000 nM | 8.14 | 8.15 | 8.59 | – | 8.15 | –
9 | CC(C)c1nc(CN(C)C(=O)N[C@H](C(=O)N[C@@H](Cc2ccccc2)C[C@H](O)[C@H](Cc2ccccc2)NC(=O)OCc2cncs2)C(C)C)cs1 [RITONAVIR] | 6.89 | – | – | – | – | – | 6.59 | 7.27 | – | – | – | 7.52 | – | 6.52 | – | 7.41 | – | 6.68 | 7.39 | 7.15 | pEC50 [24]: 7.48
